From ChEMBL document CHEMBL4007452, “Discovery of an Orally Selective Inhibitor of Signal Transducer and Activator of Transcription 3 Using Advanced Multiple Ligand Simultaneous Docking” (J Med Chem, 2017)
Active and inactive are the calls of the source. The calls are words filed in the database; no cut-off is given here.

Tests used:
[1] = system: Rattus norvegicus; test: Apparent volume of distribution in Sprague-Dawley rat plasma at 10 mg/kg, po measured after 24 hrs by UPLC analysis; format: ADME, organism-based; details: in vivo
Outline: (§1)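 Rat plasma sampled from 2 min to 24 h after a single i.v. (1 mg/kg) or p.o. (10 mg/kg) dose. Parameters were derived from the concentration-time profiles. The bioanalytical method was validated to FDA guidelines for selectivity, linearity, LLOQ, accuracy, precision, recovery, matrix effect and stability.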

[2] = Antiproliferative activity against human UW288-1 cells after 24 hrs by MTT assay; format: functional, cell-based; details: UW288-1, 24 h
Outline: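 Cells were seeded at 3000 per well and incubated 24 h at 37 °C. Compounds were added in triplicate with 10% FBS: 0.1-10 or 0.1-20 µM for cancer lines, 3.125-400 µM for MCF-10A. Viability was read by MTT absorbance at 595 nm, with IC50 fitted from the curves. DMSO stocks were 20 mM.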

[3] = target: T1, Signal transducer and activator of transcription 3 (Homo sapiens, UniProt P40763); test: Displacement of 5-FAM-SpYLPQTV from STAT3 (unknown origin) at pY705 site after 30 mins by fluorescence polarization assay
T1 sequence (P40763 whole entry): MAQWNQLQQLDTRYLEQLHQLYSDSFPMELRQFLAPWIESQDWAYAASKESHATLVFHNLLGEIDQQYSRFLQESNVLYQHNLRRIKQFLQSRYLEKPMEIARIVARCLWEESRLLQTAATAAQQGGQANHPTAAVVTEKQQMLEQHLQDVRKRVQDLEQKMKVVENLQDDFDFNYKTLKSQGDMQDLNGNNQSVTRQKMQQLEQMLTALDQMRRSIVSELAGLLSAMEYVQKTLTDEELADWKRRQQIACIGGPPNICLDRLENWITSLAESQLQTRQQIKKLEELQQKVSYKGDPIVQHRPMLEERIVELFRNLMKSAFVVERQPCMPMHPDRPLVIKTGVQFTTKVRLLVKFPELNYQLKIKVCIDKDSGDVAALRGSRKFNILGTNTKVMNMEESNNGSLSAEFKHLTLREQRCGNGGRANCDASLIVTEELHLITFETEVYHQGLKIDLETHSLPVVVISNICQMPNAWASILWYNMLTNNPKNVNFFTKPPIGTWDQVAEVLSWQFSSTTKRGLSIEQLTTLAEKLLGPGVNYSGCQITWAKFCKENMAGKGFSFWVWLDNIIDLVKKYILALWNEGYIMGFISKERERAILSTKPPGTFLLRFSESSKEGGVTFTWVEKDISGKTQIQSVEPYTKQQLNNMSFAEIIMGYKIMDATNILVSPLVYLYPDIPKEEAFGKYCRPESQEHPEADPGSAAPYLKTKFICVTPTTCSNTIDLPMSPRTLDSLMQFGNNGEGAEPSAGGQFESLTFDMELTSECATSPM

[4] = system: Mus musculus; test: Toxicity in BALB/c nude mouse xenografted with human MDA-MB-231 cells assessed as reduction in body weight at 2.5 to 10 mg/kg, po qd administered for 32 days; format: organism-based; details: in vivo, 768 h
Outline: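 MDA-MB-231 cells (5 x 10^6) were implanted s.c. in the flank of 6-week-old female athymic BALB/c nude mice. Oral dosing started at a tumor volume of about 100 mm3, with 8 mice per group and a saline vehicle control. […] Body weight was tracked over the 32-day treatment.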

[5] = AUC (0 to t) in Sprague-Dawley rat plasma at 1 mg/kg, iv measured after 24 hrs by UPLC analysis; format: ADME, organism-based; design: dose 1 mg/kg, time < 24 hr, route intravenous; outline: as §1
[6] = target: T1, Signal transducer and activator of transcription 3; details: 2.5 to 5 uM
[7] = target: Epidermal growth factor receptor (Homo sapiens) (UniProt P00533); test: Inhibition of EGFR in human UW426 cells assessed as reduction in p-Akt level at 1 to 2.5 uM after 24 hrs by immunoblot analysis; format: cell-based
Epidermal growth factor receptor (Homo sapiens), sequence (P00533 whole entry): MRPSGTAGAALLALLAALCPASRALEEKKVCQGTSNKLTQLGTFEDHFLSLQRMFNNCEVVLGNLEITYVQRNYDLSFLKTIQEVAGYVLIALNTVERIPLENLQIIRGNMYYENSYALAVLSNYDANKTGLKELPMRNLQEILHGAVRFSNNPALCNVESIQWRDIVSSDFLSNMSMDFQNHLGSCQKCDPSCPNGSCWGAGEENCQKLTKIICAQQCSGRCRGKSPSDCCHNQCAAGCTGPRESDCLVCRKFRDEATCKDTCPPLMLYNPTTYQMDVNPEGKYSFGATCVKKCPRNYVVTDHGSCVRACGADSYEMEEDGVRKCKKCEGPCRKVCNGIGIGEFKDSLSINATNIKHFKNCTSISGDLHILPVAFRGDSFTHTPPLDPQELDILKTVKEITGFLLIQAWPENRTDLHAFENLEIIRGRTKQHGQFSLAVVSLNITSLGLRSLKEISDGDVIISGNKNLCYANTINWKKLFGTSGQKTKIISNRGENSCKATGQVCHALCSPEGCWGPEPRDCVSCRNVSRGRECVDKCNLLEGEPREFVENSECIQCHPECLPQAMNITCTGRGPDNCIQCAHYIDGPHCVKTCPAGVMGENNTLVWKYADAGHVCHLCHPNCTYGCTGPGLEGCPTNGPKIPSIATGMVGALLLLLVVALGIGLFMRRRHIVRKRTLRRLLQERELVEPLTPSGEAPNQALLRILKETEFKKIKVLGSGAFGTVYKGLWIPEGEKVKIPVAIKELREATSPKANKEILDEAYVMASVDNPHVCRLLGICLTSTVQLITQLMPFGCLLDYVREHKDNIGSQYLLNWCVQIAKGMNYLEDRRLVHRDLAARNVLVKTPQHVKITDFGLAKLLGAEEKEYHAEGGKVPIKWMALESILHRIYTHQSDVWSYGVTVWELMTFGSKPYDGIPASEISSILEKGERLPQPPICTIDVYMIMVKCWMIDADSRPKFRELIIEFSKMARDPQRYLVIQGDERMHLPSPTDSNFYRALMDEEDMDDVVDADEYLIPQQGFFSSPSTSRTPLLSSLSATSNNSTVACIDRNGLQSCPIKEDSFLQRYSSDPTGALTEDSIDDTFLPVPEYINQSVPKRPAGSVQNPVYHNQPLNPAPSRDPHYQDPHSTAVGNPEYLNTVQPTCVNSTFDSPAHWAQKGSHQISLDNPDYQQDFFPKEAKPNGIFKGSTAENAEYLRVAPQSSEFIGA
Outline: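 UW426 cells at 60–80% confluence were treated 24 h at 1-2.5 µM with 10% FBS, against a DMSO control, then immunoblotted.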

[8] = Terminal half life in Sprague-Dawley rat plasma at 1 mg/kg, iv measured after 24 hrs by UPLC analysis; format: ADME, organism-based; details: read-out: beta t1/2 (converted)
Outline: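 Rats dosed i.v. or p.o. Plasma concentrations followed from 2 min to 24 h after dosing. The bioanalytical method was validated to FDA guidelines for selectivity, linearity, LLOQ, accuracy, precision, recovery, matrix effect and stability.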

[9] = system: Mus musculus; test: Toxicity in BALB/c nude mouse xenografted with […] S180 cells assessed as body weight loss at 5 mg/kg, po after 21 days relative to vehicle control; format: organism-based; details: in vivo, 504 h
[10] = Cmax in Sprague-Dawley rat plasma at 10 mg/kg, po measured after 24 hrs by UPLC analysis; format: ADME, organism-based; design: dose 10 mg/kg, route oral; outline: as §1
[11] = target: T1, Signal transducer and activator of transcription 3; details: 2.5 to 5 uM; remark: listed apart in the source
[12] = AUC (0 to infinity) in Sprague-Dawley rat plasma at 10 mg/kg, po measured after 24 hrs by UPLC analysis; format: ADME, organism-based; design: dose 10 mg/kg, route oral, time infinity; outline: as §1
[13] = system: Mus musculus; test: Toxicity in BALB/c nude mouse xenografted with human MDA-MB-231 cells assessed as lung damage at 2.5 to 10 mg/kg, po qd administered for 32 days by H&E staining based light microscopy; format: organism-based; details: in vivo, 768 h
Outline: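 6-week-old female athymic SPF BALB/c nude mice received 5 x 10^6 MDA-MB-231 cells s.c. in the flank. Oral treatment began once tumors reached about 100 mm3, with 8 mice per group and a saline vehicle control. […] Treatment lasted 32 days. Heart, liver, spleen, lung and kidney were fixed 48 h in 10% neutral-buffered formaldehyde, paraffin-embedded, cut at 5 µm, H&E-stained and examined by light microscopy.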

[14] = system: Mus musculus; test: In vivo inhibition of STAT3 in po dosed BALB/c nude mouse xenografted with human MDA-MB-231 assessed as reduction in p-STAT3(Y705) level administered as qd for 32 days by Western blot analysis; format: functional, organism-based
Outline: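 Whole-cell lysates from MDA-MB-231 xenograft tumors of mice dosed orally at 2.5, 5 or 10 mg/kg were immunoblotted for P-STAT3(Y705), T-STAT3 and GAPDH.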

[15] = system: MDA-MB-231; test: Induction of SHP-1 expression in human MDA-MB-231 cells at 2.5 to 10 uM after 12 hrs by immunoblot analysis; format: functional, cell-based
Outline: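 MDA-MB-231 cells at 60–80% confluence were treated 12 h with 10% FBS at 2.5-10 µM or 2.5-5 µM, against a DMSO control. Whole-cell lysates were immunoblotted, with bands quantified as percent of control.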

[16] = system: Rattus norvegicus; test: AUMC (0 to infinity) in Sprague-Dawley rat plasma at 1 mg/kg, iv measured after 24 hrs by UPLC analysis; format: ADME, organism-based; details: in vivo; outline: as §1

NS(=O)(=O)c1cccc2c1C(=O)C=C(Nc1ccccc1N1CCNCC1)C2=O
Vz [1]: 32.0925 L/kg | IC50 [2]: 2800 nM | Ki [3]: 440 nM | Activity [4]: Non-Toxic | AUC(0-t) at 24 h [5]: 189 ng·h/mL | inhibition [6]: Active | inhibition [7]: inactive | half-life [8]: 42.6 min | Activity [9]: 1.68% | Cmax [10]: 540 ng/mL | inhibition [11]: Active | AUC(0-inf) [12]: 889 ng·h/mL | Activity [13]: Non-Toxic | inhibition [14]: Dose-dependent effect | Activity [15]: Active | AUMC [16]: 149 hr2.ng/ml
